Calls of active or inactive are those of the source. The rule behind the calls is not given here.
Legend:
[1] = target: PCSK9/LDLR (Homo sapiens, UniProt Q8NBP7); test: Inhibition of recombinant human His-tagged PCSK9 interaction with recombinant LDLR AB domain (unknown origin) measured after 3 hrs by horseradish peroxidase-coupled TMB substrate based spectrophotometry; type: protein assay
Summary of the method: (§1)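 ELISA plates pre-coated with LDLR-EGF-AB domain. Compounds serially diluted from 10 mM DMSO stocks in reaction buffer, with 7 ng His-tagged human PCSK9 added, 3 h at room temperature with shaking. Binding detected with biotinylated anti-His antibody (1 h), then HRP-streptavidin (20 min), then substrate (15 min); absorbance read at 450/540 nm. IC50 taken from the % inhibition curve.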

[2] = target: Platelet-derived growth factor receptor beta (Homo sapiens, UniProt P09619); test: Inhibition of recombinant human N-terminal GST-tagged PDGFRbeta cytoplasmic domain (557 to 1106 residues) expressed in baculovirus expression system using FAM-labelled P22 peptide as substrate preincubated for 10 mins followed by substrate addition and measured after 1 hr in presence of ATP by fluorescence assay
[3] = target: Mast/stem cell growth factor receptor Kit (Homo sapiens, UniProt P10721); test: Inhibition of recombinant human N-terminal GST-tagged c-Kit (544 to end residues) expressed in baculovirus infected Sf21 insect cells using FAM-labelled P22 peptide as substrate preincubated for 10 mins followed by substrate addition and measured after 1 hr in presence of ATP by fluorescence assay
[4] = target: Tyrosine-protein kinase ABL1 (Homo sapiens, UniProt P00519); test: Inhibition of recombinant human N-terminal His-tagged Abl (2 to 1130 residues) expressed in baculovirus expression system using FAM-labelled P2 peptide as substrate preincubated for 10 mins followed by substrate addition and measured after 1 hr in presence of ATP by fluorescence assay
[5] = target: Proto-oncogene tyrosine-protein kinase Src (Homo sapiens, UniProt P12931); test: Inhibition of recombinant human full-length N-terminal GST-tagged SRC (1 to 536 residues) expressed in baculovirus expression system using FAM-labelled P4 peptide as substrate preincubated for 10 mins followed by substrate addition and measured after 1 hr in presence of ATP by fluorescence assay
[6] = Terminal half life in CD1 mouse at 0.4 mg/kg, iv administered as cassette dose measured upto 24 hrs by LC-MS/MS analysis; type: ADME, organism-based; conditions: in vivo, read-out: beta t1/2 (converted)
Summary of the method: (§2)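 Male CD1 mice (second cassette 28–29 g, 7–8 weeks) given one IV 5-in-1 cassette at 0.4 mg/kg per compound in 5% DMAC/5% Solutol HS15/90% saline. Blood (~20 µL) into K2EDTA from the facial vein at 0.083–24 h, terminal bleed by cardiac puncture under isoflurane. Blood diluted with deionised water, stored at −80 °C, analysed by positive-ESI mass spectrometry.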

[7] = Volume of distribution at steady state in CD1 mouse at 0.4 mg/kg, iv administered as cassette dose measured upto 24 hrs by LC-MS/MS analysis; type: ADME, organism-based; conditions: in vivo, read-out: Vdss; summary of the method: as §2
[8] = Clearance in CD1 mouse at 0.4 mg/kg, iv administered as cassette dose measured upto 24 hrs by LC-MS/MS analysis; type: ADME, organism-based; conditions: in vivo; summary of the method: as §2
[9] = AUClast in CD1 mouse at 0.4 mg/kg, iv administered as cassette dose measured upto 24 hrs by LC-MS/MS analysis; type: ADME, organism-based; parameters: time < 24 hr, dose 0.4 mg/kg, route intravenous; conditions: in vivo; summary of the method: as §2
[10] = Mean residence time (0 to infinity) in CD1 mouse at 0.4 mg/kg, iv administered as cassette dose measured upto 24 hrs by LC-MS analysis; type: ADME, organism-based; conditions: in vivo; summary of the method: as §2
[11] = AUCinfinity in CD1 mouse at 0.4 mg/kg, iv administered as cassette dose measured upto 24 hrs by LC-MS/MS analysis; type: ADME, organism-based; parameters: dose 0.4 mg/kg, route intravenous, time infinity; conditions: in vivo; summary of the method: as §2
[12] = system: PCSK9/LDLR (Homo sapiens), Q8NBP7+P01130 [D374Y]; test: Inhibition of PCSK9 D374Y mutant (unknown origin) and LDLR protein-protein interaction in human HepG2 cells assessed as increase in Bodipy FL-labelled LDL uptake preincubated for 16 hrs followed by Bodipy FL-labelled LDL addition and measured after 4 hrs by fluorescence assay; type: cell-based
Summary of the method: (§3)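 HepG2 cells seeded at 2 × 10^5 cells/mL and attached overnight, then incubated 16 h with PCSK9-D374Y (2 μg/mL) plus compound (0.1 or 1 µM). Medium replaced with 10 μg/mL Bodipy FL LDL for 4 h. Cells washed with warm PBS; fluorescence read at ex 485/em 530 nm. Mean ± S.D.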

[13] = target: PCSK9/LDLR (Homo sapiens) (UniProt Q8NBP7+P01130); test: Inhibition of recombinant human His-tagged PCSK9 interaction with recombinant LDLR AB domain (unknown origin) at higher concentration measured after 3 hrs by horseradish peroxidase-coupled TMB substrate based spectrophotometry relative to control; type: protein assay; summary of the method: as §1
[14] = system: PCSK9/LDLR (Homo sapiens), Q8NBP7+P01130 [D374Y]; test: Inhibition of PCSK9 D374Y mutant (unknown origin) and LDLR protein-protein interaction in human HepG2 cells assessed as increase in Bodipy FL-labelled LDL uptake at 0.1 or 1 uM preincubated for 16 hrs followed by Bodipy FL-labelled LDL addition and measured after 4 hrs by fluorescence assay; type: cell-based; summary of the method: as §3

Chain of PCSK9/LDLR (Homo sapiens) (P01130 22-860 partner limits assumed): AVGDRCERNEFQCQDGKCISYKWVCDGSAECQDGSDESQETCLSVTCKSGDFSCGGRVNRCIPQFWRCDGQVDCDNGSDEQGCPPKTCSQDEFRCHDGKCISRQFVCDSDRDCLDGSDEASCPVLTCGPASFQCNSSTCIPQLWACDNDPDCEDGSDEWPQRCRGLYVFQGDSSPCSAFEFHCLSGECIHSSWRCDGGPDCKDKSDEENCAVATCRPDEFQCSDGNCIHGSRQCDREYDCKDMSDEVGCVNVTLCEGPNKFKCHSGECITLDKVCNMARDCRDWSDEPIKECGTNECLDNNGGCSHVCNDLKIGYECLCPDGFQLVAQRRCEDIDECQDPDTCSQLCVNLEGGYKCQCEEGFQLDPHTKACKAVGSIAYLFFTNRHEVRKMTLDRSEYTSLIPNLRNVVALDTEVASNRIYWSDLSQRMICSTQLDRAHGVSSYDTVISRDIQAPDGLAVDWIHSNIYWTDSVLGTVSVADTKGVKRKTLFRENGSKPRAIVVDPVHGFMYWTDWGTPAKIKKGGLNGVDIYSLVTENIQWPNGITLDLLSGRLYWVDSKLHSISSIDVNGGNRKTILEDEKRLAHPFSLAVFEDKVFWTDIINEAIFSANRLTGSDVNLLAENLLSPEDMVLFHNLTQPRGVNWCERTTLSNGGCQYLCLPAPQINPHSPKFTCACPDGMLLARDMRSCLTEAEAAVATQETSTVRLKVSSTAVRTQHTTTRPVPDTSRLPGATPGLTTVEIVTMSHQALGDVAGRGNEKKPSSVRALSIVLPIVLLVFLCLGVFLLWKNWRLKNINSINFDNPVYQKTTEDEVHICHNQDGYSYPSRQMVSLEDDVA
Chain of PCSK9/LDLR (Homo sapiens) (Q8NBP7 31-152 limits assumed): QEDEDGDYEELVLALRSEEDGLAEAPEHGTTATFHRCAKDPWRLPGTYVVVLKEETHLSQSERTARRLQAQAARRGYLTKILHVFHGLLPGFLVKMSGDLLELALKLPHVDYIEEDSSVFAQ
Chain of PCSK9/LDLR (Homo sapiens) (Q8NBP7 153-692 limits assumed): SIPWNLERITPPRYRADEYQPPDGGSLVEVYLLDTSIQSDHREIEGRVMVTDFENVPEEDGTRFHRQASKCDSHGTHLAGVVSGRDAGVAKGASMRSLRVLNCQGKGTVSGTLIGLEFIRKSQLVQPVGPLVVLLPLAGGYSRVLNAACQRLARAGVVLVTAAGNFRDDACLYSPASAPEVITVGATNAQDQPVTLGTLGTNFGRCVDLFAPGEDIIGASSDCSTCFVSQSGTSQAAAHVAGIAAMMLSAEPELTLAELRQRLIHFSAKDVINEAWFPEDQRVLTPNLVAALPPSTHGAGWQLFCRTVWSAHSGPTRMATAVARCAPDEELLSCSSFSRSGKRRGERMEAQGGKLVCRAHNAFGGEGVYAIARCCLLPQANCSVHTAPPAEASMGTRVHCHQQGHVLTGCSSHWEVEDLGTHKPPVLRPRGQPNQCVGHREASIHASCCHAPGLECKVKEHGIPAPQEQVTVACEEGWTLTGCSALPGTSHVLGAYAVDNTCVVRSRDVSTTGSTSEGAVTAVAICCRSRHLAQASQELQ
Chain of Tyrosine-protein kinase ABL1 (P00519 whole entry, the tested form may be a part): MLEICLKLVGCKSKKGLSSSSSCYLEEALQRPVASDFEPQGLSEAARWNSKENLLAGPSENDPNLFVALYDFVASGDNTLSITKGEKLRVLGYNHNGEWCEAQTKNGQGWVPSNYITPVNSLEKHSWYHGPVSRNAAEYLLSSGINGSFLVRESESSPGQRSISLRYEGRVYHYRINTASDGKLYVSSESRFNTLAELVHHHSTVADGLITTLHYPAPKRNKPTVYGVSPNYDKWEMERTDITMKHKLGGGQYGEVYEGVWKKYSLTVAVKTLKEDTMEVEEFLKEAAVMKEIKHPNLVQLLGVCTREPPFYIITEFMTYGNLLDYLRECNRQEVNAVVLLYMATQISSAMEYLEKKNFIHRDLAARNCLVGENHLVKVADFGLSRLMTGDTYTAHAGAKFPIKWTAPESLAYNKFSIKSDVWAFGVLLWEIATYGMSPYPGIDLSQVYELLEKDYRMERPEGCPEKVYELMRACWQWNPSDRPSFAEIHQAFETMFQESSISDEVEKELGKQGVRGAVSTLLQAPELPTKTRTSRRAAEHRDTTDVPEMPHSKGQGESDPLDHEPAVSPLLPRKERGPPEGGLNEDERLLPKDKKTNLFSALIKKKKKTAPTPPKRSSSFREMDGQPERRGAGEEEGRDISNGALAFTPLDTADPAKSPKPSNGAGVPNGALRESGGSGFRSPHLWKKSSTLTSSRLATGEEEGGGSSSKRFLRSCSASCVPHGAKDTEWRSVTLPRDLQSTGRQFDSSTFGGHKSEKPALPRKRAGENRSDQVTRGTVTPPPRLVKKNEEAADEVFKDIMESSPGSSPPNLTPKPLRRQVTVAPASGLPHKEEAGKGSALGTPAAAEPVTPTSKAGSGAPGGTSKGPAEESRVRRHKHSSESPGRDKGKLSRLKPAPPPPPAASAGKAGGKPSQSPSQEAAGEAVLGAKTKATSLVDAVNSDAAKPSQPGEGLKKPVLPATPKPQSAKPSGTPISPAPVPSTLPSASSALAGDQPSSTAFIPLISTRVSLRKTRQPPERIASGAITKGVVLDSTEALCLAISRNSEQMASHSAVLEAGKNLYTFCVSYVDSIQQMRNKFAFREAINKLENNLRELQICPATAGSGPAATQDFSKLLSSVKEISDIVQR
Chain of PCSK9/LDLR (Q8NBP7 31-152 limits assumed): as the sequence (Q8NBP7 31-152 limits assumed) above
Chain of PCSK9/LDLR (Q8NBP7 153-692 limits assumed): as the sequence (Q8NBP7 153-692 limits assumed) above
Chain of PCSK9/LDLR (P01130 22-860 partner limits assumed): as the sequence (P01130 22-860 partner limits assumed) above
Chain of Proto-oncogene tyrosine-protein kinase Src (P12931 2-536 limits assumed): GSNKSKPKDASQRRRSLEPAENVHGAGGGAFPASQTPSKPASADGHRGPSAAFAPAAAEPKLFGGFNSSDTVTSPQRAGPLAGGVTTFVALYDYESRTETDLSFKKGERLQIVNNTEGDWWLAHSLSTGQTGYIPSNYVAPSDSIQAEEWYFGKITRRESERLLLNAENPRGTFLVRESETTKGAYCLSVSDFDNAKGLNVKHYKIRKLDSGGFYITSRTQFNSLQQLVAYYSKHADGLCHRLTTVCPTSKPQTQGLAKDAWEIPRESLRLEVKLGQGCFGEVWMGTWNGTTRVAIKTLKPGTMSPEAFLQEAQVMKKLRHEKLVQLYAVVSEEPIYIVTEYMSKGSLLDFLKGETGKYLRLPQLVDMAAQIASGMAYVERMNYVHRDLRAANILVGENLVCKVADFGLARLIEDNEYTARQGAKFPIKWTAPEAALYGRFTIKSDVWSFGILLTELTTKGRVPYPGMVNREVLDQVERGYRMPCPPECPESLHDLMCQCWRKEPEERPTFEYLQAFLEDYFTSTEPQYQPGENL
Chain of Mast/stem cell growth factor receptor Kit (P10721 whole entry, the tested form may be a part): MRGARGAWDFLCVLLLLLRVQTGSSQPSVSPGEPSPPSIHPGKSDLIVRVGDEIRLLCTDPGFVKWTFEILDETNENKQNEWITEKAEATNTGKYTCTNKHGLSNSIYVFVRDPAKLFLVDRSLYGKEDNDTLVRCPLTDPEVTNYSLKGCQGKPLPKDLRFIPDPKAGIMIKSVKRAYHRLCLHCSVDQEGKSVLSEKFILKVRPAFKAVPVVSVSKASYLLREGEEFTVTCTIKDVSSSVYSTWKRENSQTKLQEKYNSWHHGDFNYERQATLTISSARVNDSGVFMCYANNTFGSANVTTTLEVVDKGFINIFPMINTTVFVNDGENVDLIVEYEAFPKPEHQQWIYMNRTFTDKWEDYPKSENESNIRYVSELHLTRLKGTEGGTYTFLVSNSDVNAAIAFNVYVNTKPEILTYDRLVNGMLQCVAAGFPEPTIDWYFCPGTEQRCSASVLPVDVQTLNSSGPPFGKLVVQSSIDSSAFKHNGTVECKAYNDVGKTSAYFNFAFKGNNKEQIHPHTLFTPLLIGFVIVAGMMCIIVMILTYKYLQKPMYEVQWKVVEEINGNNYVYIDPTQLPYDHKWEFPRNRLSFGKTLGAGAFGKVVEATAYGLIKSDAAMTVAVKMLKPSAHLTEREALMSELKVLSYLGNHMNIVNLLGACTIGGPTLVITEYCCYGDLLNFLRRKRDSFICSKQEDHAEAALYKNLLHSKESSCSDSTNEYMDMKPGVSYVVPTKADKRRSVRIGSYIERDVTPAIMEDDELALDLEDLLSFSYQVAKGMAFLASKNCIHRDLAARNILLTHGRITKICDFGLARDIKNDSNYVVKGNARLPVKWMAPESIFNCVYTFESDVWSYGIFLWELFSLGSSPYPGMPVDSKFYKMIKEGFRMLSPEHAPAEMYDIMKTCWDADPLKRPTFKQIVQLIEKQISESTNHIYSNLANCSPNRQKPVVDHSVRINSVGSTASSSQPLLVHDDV

Row | SMILES | IC50 [1] | IC50 [2] | IC50 [3] | IC50 [4] | IC50 [5] | half-life [6] | Vd [7] | clearance [8] | AUC(0-t) at 24 h [9] | MRT inf [10] | AUC(0-inf) [11] | inhibition [12] | Imax [13] | inhibition [14]
1 | Cc1cc(-c2cc(NC(=O)c3ccc(C)c(Nc4nccc(-c5ccc(F)cc5)n4)c3)cc(N3CCN(C)CC3)c2)on1 | 10.7 µM | 5.52 µM | 3.1 µM | > 10 µM | > 10 µM |  |  |  |  |  |  |  |  | 
2 | Cc1ccc(C(=O)Nc2cccc(N3CCN(C)CC3)c2)cc1Nc1nccc(-c2ccc(F)cc2)n1 | 3.29 µM | > 10 µM | 0.093 µM | > 10 µM | > 10 µM |  |  |  |  |  |  |  |  | 
3 | Cc1cn(-c2cc(CCC(=O)O)cc(NC(=O)c3ccc(C)c(Nc4nccc(-c5ccccc5)n4)c3)c2)cn1 | 9.28 µM | > 10 µM | 0.347 µM | > 10 µM | > 10 µM |  |  |  |  |  |  |  |  | 
4 | Cc1cn(-c2cc(NC(=O)c3ccc(C)c(Nc4nccc(-c5ccccc5)n4)c3)cc(N3CCNCC3)c2)cn1 | 0.491 µM | 1.51 µM | 1.49 µM |  | 4.36 µM | 1.64 h | 3.74 L/kg | 52.5 mL/min/kg | 116 ng·h/mL | 1.19 h | 127 ng·h/mL |  |  | 
5 | Cc1ccc(C(=O)Nc2cc(N3CCN(C)CC3)cc(-n3cnc(C)c3)c2)cc1 | 26.3 µM | > 10 µM | > 10 µM | > 10 µM | > 10 µM |  |  |  |  |  |  |  |  | 
6 | CCCCc1cc(NC(=O)c2ccc(C)c(Nc3nccc(-c4ccccc4)n3)c2)cc(-n2cnc(C)c2)c1 | 7.41 µM | > 10 µM | 0.302 µM |  | > 10 µM |  |  |  |  |  |  |  |  | 
7 | Cc1cn(-c2cc(NC(=O)c3ccc(C)c(Nc4nccc(-c5ccccc5)n4)c3)cc(N3CCN(C)CC3)c2)cn1 | 0.758 µM | > 10 µM | 2.88 µM | > 10 µM | > 10 µM | 2.21 h | 4.3 L/kg | 32.8 mL/min/kg | 189 ng·h/mL | 2.16 h | 204 ng·h/mL | Dose-dependent effect | > 35% | 
8 | Cc1cn(-c2cc(NC(=O)c3ccc(C)c(Oc4ccccc4)c3)cc(C(F)(F)F)c2)cn1 | 13.4 µM | > 10 µM | 0.618 µM | > 10 µM | > 10 µM | 2.15 h | 1.69 L/kg | 12.5 mL/min/kg | 508 ng·h/mL | 2.27 h | 541 ng·h/mL |  |  | 

More lines, in order of falling IC50 [1], values ahead:

Row | IC50 [1] | IC50 [2] | IC50 [3] | IC50 [4] | IC50 [5] | half-life [6] | Vd [7] | clearance [8] | AUC(0-t) at 24 h [9] | MRT inf [10] | AUC(0-inf) [11] | inhibition [12] | Imax [13] | inhibition [14] | SMILES
9 | 40.1 µM | > 10 µM | 0.79 µM | > 10 µM | > 10 µM |  |  |  |  |  |  |  |  |  | Cc1cn(-c2cc(NC(=O)c3ccc(C)c(Nc4nccc(-c5ccc(F)cc5)n4)c3)cc(N3CCOCC3)c2)cn1
10 | 14 µM | > 10 µM | > 10 µM | > 10 µM | > 10 µM |  |  |  |  |  |  |  |  |  | Cc1cn(-c2cc(CN3CCCC[C@H]3C(=O)O)cc(NC(=O)c3ccc(C)c(Nc4nccc(-c5ccc(F)cc5)n4)c3)c2)cn1
11 | 13.4 µM | > 10 µM | 6 µM | > 10 µM | > 10 µM | 0.216 h | 1.72 L/kg | 110 mL/min/kg | 58.5 ng·h/mL | 0.239 h | 63.7 ng·h/mL |  |  |  | Cc1cn(-c2cc(CCS(N)(=O)=O)cc(NC(=O)c3ccc(C)c(Nc4nccc(-c5ccccc5)n4)c3)c2)cn1
12 | 11.3 µM | > 10 µM | 2.77 µM | > 10 µM | > 10 µM |  |  |  |  |  |  |  |  |  | Cc1cn(-c2cc(/C=C/C(=O)O)cc(NC(=O)c3ccc(C)c(Nc4nccc(-c5ccccc5)n4)c3)c2)cn1
13 | 9.8 µM |  |  |  |  |  |  |  |  |  |  |  |  |  | Cc1cn(-c2cc(NC(=O)c3ccc(C)c(Nc4nccc(-c5cccnc5)n4)c3)cc(C(F)(F)F)c2)cn1 [NILOTINIB]
14 | 8.4 µM | 2.48 µM | 0.592 µM |  | > 10 µM |  |  |  |  |  |  |  |  |  | Cc1cn(-c2cc(NC(=O)c3ccc(C)c(Nc4nccc(-c5ccccc5)n4)c3)cc(C(F)(F)F)c2)cn1
15 | 2.57 µM | > 10 µM | 9.87 µM | > 10 µM | > 10 µM |  |  |  |  |  |  |  |  |  | Cc1cn(-c2cc(CN3CCCC[C@H]3C(N)=O)cc(NC(=O)c3ccc(C)c(Nc4nccc(-c5ccc(F)cc5)n4)c3)c2)cn1
16 | 2.13 µM | > 10 µM | > 10 µM | > 10 µM | > 10 µM | 1.09 h | 4.7 L/kg | 81 mL/min/kg | 78 ng·h/mL | 0.96 h | 83 ng·h/mL |  |  |  | Cc1cn(-c2cc(NC(=O)c3ccc(C)c(C(=O)c4cccc(C#N)c4)c3)cc(N3CCN(C)CC3)c2)cn1
17 | 0.759 µM | 7.66 µM | > 10 µM | > 10 µM | > 10 µM | 7.36 h | 9.26 L/kg | 17.5 mL/min/kg | 338 ng·h/mL | 8.98 h | 384 ng·h/mL |  | 20% | inactive | Cc1cn(-c2cc(NC(=O)c3ccc(C)c(Oc4ccccc4)c3)cc(N3CCN(C)CC3)c2)cn1
18 | 0.714 µM | 5.42 µM | 2.57 µM | > 10 µM | > 10 µM | 3.29 h | 5.65 L/kg | 35.7 mL/min/kg | 166 ng·h/mL | 2.66 h | 187 ng·h/mL |  |  |  | Cc1cn(-c2cc(CN3CCN(C)CC3)cc(NC(=O)c3ccc(C)c(Nc4nccc(-c5ccccc5)n4)c3)c2)cn1
19 | 0.428 µM | 2.04 µM | 1.96 µM | > 10 µM | > 10 µM | 10.8 h | 13.3 L/kg | 23.5 mL/min/kg | 243 ng·h/mL | 10.4 h | 297 ng·h/mL |  |  |  | Cc1cn(-c2cc(CN3CCC[C@H](N)C3)cc(NC(=O)c3ccc(C)c(Nc4nccc(-c5ccc(F)cc5)n4)c3)c2)cn1
20 | 0.078 µM | 3.29 µM | 0.227 µM | > 10 µM | 2.61 to 2.62 µM | 2.77 h | 6.7 L/kg | 50.8 mL/min/kg | 128 ng·h/mL | 2.3 h | 133 ng·h/mL | Dose-dependent effect | > 35% |  | Cc1cn(-c2cc(NC(=O)c3ccc(C)c(Oc4cccc5ccncc45)c3)cc(N3CCN(C)CC3)c2)cn1
